Data published in ChEMBL document CHEMBL2321652, “Design and synthesis of HIV-1 protease inhibitors for a long-acting injectable drug application” (Bioorg Med Chem Lett, 2013).

Tests used:
[1] = Drug metabolism in human liver microsomes at 1 uM after 15 mins; format: ADME, Microsome; settings: read-out: Drug metabolism
Procedure, shortened: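 Human liver microsome incubation at 37 °C for 15 min with compound at 1 µM; turnover expressed as percent of compound metabolized.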

[2] = Plasma clearance in rat at 2 mg/kg, iv; format: ADME, organism-based; parameters: dose 2 mg/kg, route intravenous
Procedure, shortened: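 Single intravenous dose of 2 mg/kg in rats. The formulation is typically 1 mg/mL in PEG400/ethanol/saline (70/20/10). Clearance values are averages from two or three animals. High is >3 L/h/kg (>70% liver blood flow) and low is <1.3 L/h/kg (<30%).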

[3] = system: Human immunodeficiency virus 1; experiment: Selectivity ratio of EC50 for Human immunodeficiency virus 1 3B clinical isolate harboring L10I/K20R/M36I/G48V/ I62V/A71V/V82A/I93L protease mutant to EC50 for wild type Human immunodeficiency virus 1 3B; format: functional
[4] = system: Human immunodeficiency virus 1; experiment: Selectivity ratio of EC50 for Human immunodeficiency virus 1 3B clinical isolate harboring L10I/I13V/M46I/I50V/L63P/L76V protease mutant to EC50 for wild type Human immunodeficiency virus 1 3B; format: functional
[5] = system: Human immunodeficiency virus 1; experiment: Selectivity ratio of EC50 for Human immunodeficiency virus 1 3B clinical isolate harboring L10I/M46I/I64V/I84V/L90M/I93L protease mutant to EC50 for wild type Human immunodeficiency virus 1 3B; format: functional
[6] = system: Human immunodeficiency virus 1; experiment: Antiviral activity against Human immunodeficiency virus 1 3B clinical isolate harboring L10I/K20R/M36I/G48V/ I62V/A71V/V82A/I93L protease mutant infected in human MT4 cells assessed as inhibition of viral replication; format: functional, organism-based
Procedure, shortened: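 Each assay run in quadruplicate. Values are averages of at least two independent experiments, typically three to four. Cytotoxicity (CC50) was measured in parallel in MT4 cells.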

[7] = system: Human immunodeficiency virus 1; experiment: Antiviral activity against Human immunodeficiency virus 1 3B clinical isolate harboring L10I/I13V/M46I/I50V/L63P/L76V protease mutant infected in human MT4 cells assessed as inhibition of viral replication; format: functional, organism-based
Procedure, shortened: (§1)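 Inhibition of replication in MT4 cells infected with protease-mutant HIV-1 clinical isolates, reported as EC50. Each assay run in quadruplicate. Values are averages of at least two independent experiments, typically three to four. Cytotoxicity (CC50) was measured in parallel in MT4 cells.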

[8] = system: Human immunodeficiency virus 1; experiment: Antiviral activity against Human immunodeficiency virus 1 3B clinical isolate harboring L10I/M46I/I64V/I84V/L90M/I93L protease mutant infected in human MT4 cells assessed as inhibition of viral replication; format: functional, organism-based; procedure, shortened: as §1
[9] = Cytotoxicity against human MT4 cells; format: cell-based
[10] = system: Human immunodeficiency virus 1; experiment: Antiviral activity against wild type Human immunodeficiency virus 1 3B infected in human MT4 cells assessed as inhibition of viral replication; format: functional, organism-based
Procedure, shortened: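 EC50 values are averages of at least two independent experiments (typically three to four), each run in quadruplicate. For the serum-shifted line, the same antiviral assay includes 50% human serum, used as a functional measure of plasma protein binding.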

[11] = system: Human immunodeficiency virus 1; experiment: Antiviral activity against wild type Human immunodeficiency virus 1 3B infected in human MT4 cells assessed as inhibition of viral replication in presence of 50% human serum
[12] = Aqueous solubility of the compound in crystalline polymorphic form; format: physicochemical
[13] = Bioavailability in rat at 50 mg/mL formulated with 25 mg/mL of poloxamer 338 and sucrose in water administered intramuscularly measured after 1 month; format: ADME, organism-based; settings: in vivo, im
Procedure, shortened: (§2)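 Nanosuspension depot given by a single intramuscular injection in rats. Blood is sampled at regular intervals over two months. Absolute bioavailability is assessed after 1 month of sampling as ((AUC_IM × dose_IV)/(AUC_IV × dose_IM)) × 100, relative to intravenous dosing.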

[14] = Bioavailability in rat at 50 mg/mL formulated with Vit-E TPGS, DSPG and sucrose in water administered intramuscularly measured after 1 month; format: ADME, organism-based; settings: in vivo, im; procedure, shortened: as §2
[15] = Bioavailability in rat at 100 mg/mL formulated with polysorbate 20 and NaCl in water administered intramuscularly measured after 1 month; format: ADME, organism-based; settings: in vivo, im; procedure, shortened: as §2

In the case of COC(=O)N[C@H](C(=O)N[C@@H](Cc1ccccc1)[C@@H](O)C[C@@H](Cc1ccccc1)C(=O)N[C@H]1c2ccccc2OC[C@H]1O)C(C)(C)C, the metabolised at 0.25 h, 1 µM [1] is reported as 99%, the clearance [2] is reported as 66.7 mL/min/kg and the “Ratio EC50” value [3] is reported as <1. The “Ratio EC50” value [4] was <1, the “Ratio EC50” value [5] was 2 and the EC50 [6] was 7 nM. For the same molecule, the EC50 [7] was 6 nM, the EC50 [8] was 19 nM and the CC50 [9] was > 10000 nM. The EC50 [10] was 10 nM and the EC50 [11] was 19 nM.
In the case of COC(=O)N[C@H](C(=O)N[C@@H](Cc1ccc(-c2ccc(OC)nc2)cc1)[C@@H](O)C[C@@H](Cc1ccccc1F)C(=O)N[C@H]1c2cc(C)ccc2OC[C@H]1O)C(C)(C)C, the metabolised at 0.25 h, 1 µM [1] is reported as 63%, the clearance [2] is reported as 46.7 mL/min/kg and the CC50 [9] is reported as > 10000 nM. For the same molecule, the EC50 [10] was 0.9 nM and the EC50 [11] was 7.7 nM.
In the case of COC(=O)N[C@H](C(=O)N[C@@H](Cc1ccc(-c2ccc(OC)nc2)cc1)[C@@H](O)C[C@@H](Cc1ccccc1F)C(=O)N[C@H]1c2cccc(F)c2OC[C@H]1O)C(C)(C)C, the metabolised at 0.25 h, 1 µM [1] is reported as 98%, the clearance [2] is reported as 88.3 mL/min/kg and the CC50 [9] is reported as > 10000 nM. It also gave an EC50 [10] of 2.8 nM and an EC50 [11] of 6.9 nM.
In the case of COC(=O)N[C@H](C(=O)N[C@@H](Cc1ccc(-c2ccc(OC)nc2)cc1)[C@@H](O)C[C@@H](Cc1ccccc1F)C(=O)N[C@H]1CCCC[C@H]1O)C(C)(C)C, the metabolised at 0.25 h, 1 µM [1] is reported as 99%, the clearance [2] is reported as 86.7 mL/min/kg and the CC50 [9] is reported as > 10000 nM. It also gave an EC50 [10] of 1.8 nM and an EC50 [11] of 5.9 nM.
With COC(=O)N[C@H](C(=O)N[C@@H](Cc1ccc(-c2ccc(OC)nc2)cc1)[C@@H](O)C[C@@H](Cc1ccccc1F)C(=O)N[C@H]1c2ccccc2OC[C@H]1O)C(C)(C)C the metabolised at 0.25 h, 1 µM [1] was 72%, the clearance [2] was 96.7 mL/min/kg and the CC50 [9] was > 10000 nM. For the same molecule, the EC50 [10] was 2.5 nM and the EC50 [11] was 6.6 nM.
With COC(=O)N[C@H](C(=O)N[C@@H](Cc1ccc(-c2ccc(OC)nc2)cc1)[C@@H](O)C[C@@H](Cc1ccccc1F)C(=O)N[C@H]1c2cc(C)cc(F)c2OC[C@H]1O)C(C)(C)C the metabolised at 0.25 h, 1 µM [1] was 48%, the clearance [2] was 83.3 mL/min/kg and the CC50 [9] was > 10000 nM. For the same molecule, the EC50 [10] was 2.8 nM and the EC50 [11] was 9.8 nM.
In the case of COC(=O)N[C@H](C(=O)N[C@@H](Cc1ccc(-c2ccc(OC)nc2)cc1)[C@@H](O)C[C@@H](Cc1ccccc1Cl)C(=O)N[C@H]1[C@H](C)CCC[C@H]1O)C(C)(C)C, the metabolised at 0.25 h, 1 µM [1] is reported as 99%, the clearance [2] is reported as 70 mL/min/kg and the CC50 [9] is reported as > 10000 nM. For the same molecule, the EC50 [10] was 1.1 nM and the EC50 [11] was 7.1 nM.
In the case of COC(=O)N[C@H](C(=O)N[C@@H](Cc1ccc(-c2ccc(N(C)C)nc2)cc1)[C@@H](O)C[C@@H](Cc1ccccc1F)C(=O)N[C@H]1c2cc(F)cc(Cl)c2OC[C@H]1O)C(C)(C)C, the solubility [12] is reported as < 100 µg/mL, the bioavailability at 1 month [13] is reported as 5% and the bioavailability at 1 month [14] is reported as 12%. For the same molecule, the bioavailability at 1 month [15] was 3%, the metabolised at 0.25 h, 1 µM [1] was 22% and the clearance [2] was 13.3 mL/min/kg. For the same molecule, the “Ratio EC50” value [3] was <1, the “Ratio EC50” value [4] was <1 and the “Ratio EC50” value [5] was <1. For the same molecule, the EC50 [6] was 0.8 nM, the EC50 [7] was 0.9 nM and the EC50 [8] was 1.3 nM. The CC50 [9] was > 10000 nM, the EC50 [10] was 1.7 nM and the EC50 [11] was 6 nM.
With Cc1cccc(C)c1OCC(=O)N[C@@H](Cc1ccccc1)[C@@H](O)C[C@H](Cc1ccccc1)NC(=O)[C@H](C(C)C)N1CCCNC1=O [LOPINAVIR] the CC50 [9] was > 10000 nM and the EC50 [10] was 13 nM.
With CC(C)CN(C[C@@H](O)[C@H](Cc1ccccc1)NC(=O)O[C@H]1CO[C@H]2OCC[C@H]21)S(=O)(=O)c1ccc(N)cc1 the “Ratio EC50” value [3] was <1, the “Ratio EC50” value [4] was 8 and the “Ratio EC50” value [5] was 2. The EC50 [6] was 2.4 nM, the EC50 [8] was 12 nM and the CC50 [9] was > 10000 nM. It also gave an EC50 [11] of 17 nM.
In the case of COC(=O)N[C@H](C(=O)N[C@@H](Cc1ccccc1)[C@@H](O)CN(Cc1ccc(-c2ccccn2)cc1)NC(=O)[C@@H](NC(=O)OC)C(C)(C)C)C(C)(C)C [ATAZANAVIR], the “Ratio EC50” value [3] is reported as 9, the “Ratio EC50” value [4] is reported as <1 and the “Ratio EC50” value [5] is reported as 8. The EC50 [8] was 57 nM, the CC50 [9] was > 10000 nM and the EC50 [10] was 6.8 nM. The EC50 [11] was 13 nM.
